These results are taken from ChEMBL document CHEMBL4699643, “γ-Ketobenzyl-Modified Nucleoside Triphosphate Prodrugs as Potential Antivirals” (J Med Chem, 2020).

In series [1] the test system is Human immunodeficiency virus 2. The experiment in a line: Antiviral activity against HIV2 ROD infected in human TK-deficient […] cells assessed as inhibition of viral-induced giant cell formation incubated for 4 to 5 days by microscopy. To be noted: Human immunodeficiency virus 2, ISOLATE ROD.
Series [2] is described as follows: Cytotoxicity against human CEM/0 CD4+ T cells assessed as reduction in cell viability. It counts as cell-based, CCRF-CEM. In short, it runs like this: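 Cytostatic readout: CC₅₀ is the compound concentration inhibiting CEM CD4⁺ T-cell proliferation by 50%. Values are the mean ± SD of n = 2−3 independent experiments.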
Series [3] in a line: Stability of compound in human CEM/0 cell extract assessed as half life by RP18-HPLC analysis. It counts as ADME, tissue-based, CCRF-CEM. The essentials:
(§1)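 Extract preparation: CEM CD4⁺ T-cells grown in RPMI-1640 to ~3 × 10⁶ cells/mL, washed in cold PB, resuspended at 10⁸ cells/mL, sonicated, clarified at 10,000 rpm and stored at −80 °C. Compounds from 50 mM DMSO stock (diluted to 6.0 mM in DMSO) incubated in the extract. Reactions stopped with THF, put on ice, centrifuged and filtered.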

Series [4] in a line: Chemical stability of compound assessed as half life in PBS at pH 7.3 by RP18-HPLC analysis. The series is classed as physicochemical. The essentials:
(§2)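 From 50 mM DMSO stocks, diluted to 1.9 mM hydrolysis solutions in water/DMSO. Reaction started by adding phosphate buffer (50 mM, pH 7.3; 25 mM also stated). Incubated at 37 °C with time-course sampling. Starting material and products (γ-kb-NTP, d4TDP, thymine) followed by analytical rp18 HPLC, from which t½ was calculated.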

Series [5] has as its system Human immunodeficiency virus 1. Put plainly: Antiviral activity against HIV1 3B infected in human CEM/0 cells assessed as inhibition of virus-induced syncytia cell formation measured after 4 to 5 days by microscopic analysis. It counts as functional, organism-based. The conditions noted are these: Human immunodeficiency virus 1, 3B, CCRF-CEM. In short, it runs like this:
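Syncytium-inhibition assay in wild-type CEM/0 or TK-deficient CEM/TK⁻ cells, ~3 × 10⁵ cells/mL, infected with 100 CCID₅₀/mL HIV-1(III_B) or HIV-2(ROD), with serial compound dilutions. Incubated 4−5 days at 37 °C in humidified CO₂ atmosphere. Giant cells scored microscopically; EC₅₀ is the concentration halving HIV-induced giant cell formation. Values are the mean ± SD of n = 2−3 independent experiments.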

The test system of series [6] is Human immunodeficiency virus 2. Put plainly: Antiviral activity against HIV2 ROD infected in human CEM/0 cells assessed as inhibition of virus-induced syncytia cell formation measured after 4 to 5 days by microscopic analysis. The conditions noted are these: Human immunodeficiency virus 2, ISOLATE ROD, CCRF-CEM.
Series [7] can be described thus: Prodrug conversion in human CEM/0 cell extract assessed as NTP formation by RP18-HPLC analysis. The series is classed as ADME, tissue-based. To be noted: ccrf-cem. In short, it runs like this: as §1
A short description of series [8]: Prodrug conversion in PBS buffer at pH 7.3 assessed as pig liver esterase-mediated cleavage of ketobenzyl-residue measured over 800 hrs by HPLC analysis. The conditions noted are these: pH 7.3, 800 h. It counts as ADME, Sus scrofa.
The nature of series [9]: Stability in pH 7.3 PBS assessed as pig liver esterase mediated hydrolysis by measuring half life upto 2 hrs by HPLC analysis. The series is classed as ADME, Sus scrofa. The essentials:
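Porcine liver esterase (3 mg/mL in PB) added to compound diluted from a 6.0 mM DMSO/water solution into DMSO and 50 mM phosphate buffer, pH 7.3. Incubated at 37 °C. Timed aliquots snap-frozen in liquid nitrogen, then thawed, sonicated, centrifuged, filtered and analysed by HPLC. t½ calculated as for chemical hydrolysis.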

Series [10] is described as follows: Prodrug conversion in human CEM/0 cell extract assessed as d4TDP formation by RP18-HPLC analysis. It counts as ADME, tissue-based. To be noted: ccrf-cem. In short, it runs like this: as §1
The nature of series [11]: Prodrug conversion in human CEM/0 cell extract assessed as gamma-kb-d4TTP formation by RP18-HPLC analysis. The series is classed as ADME, tissue-based. To be noted: ccrf-cem. The essentials:
as §1

The nature of series [12]: Stability in human CEM/0 cell extract assessed as parent compound remaining after 98 hrs by HPLC analysis. The series is classed as ADME, tissue-based, CCRF-CEM. To be noted: read-out: Stabilty. The essentials:
as §1

Series [13] in a line: Prodrug conversion in human CEM/0 cell extract assessed as d4TDP formation after 96 hrs by HPLC analysis. It counts as ADME, tissue-based. The conditions noted are these: ccrf-cem. The essentials:
as §1

Series [14] in a line: Substrate activity at HIV reverse transcriptase assessed as increase in primer extension incubated at 37 degC for 60 mins and at 80 degC for 3 mins in presence of fluorescent-lebelled dATP, dCTP and dGTP by PAGE analysis. It counts as ADME. The conditions noted are these: human immunodeficiency virus, 1.05 h; time 63 min.
Series [15] is described as follows: Substrate activity at human DNA polymerase gamma assessed as increase in primer extension incubated at 37 degC for 60 mins and at 80 degC for 3 mins in presence of fluorescent-lebelled dATP, dCTP and dGTP by PAGE analysis. The conditions noted are these: 1.05 h, time 63 min. It counts as ADME. The essentials:
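Human DNA polymerase γ (4 U) with Cy3-primer/template duplex 0.20 μM in 60 mM Tris-HCl pH 8, 5 mM MgOAc, 1.0 mM DTT, 0.1 mM spermine, 0.01% BSA. Preincubated 5 min at 37 °C without nucleotides, then run 60 min at 37 °C with nucleotides 250 μM, then 80 °C for 3 min. Denaturing 15% PAGE with fluorescence imaging.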

A short description of series [16]: Prodrug conversion in human CEM/0 cell extract assessed as d4TTP formation after 96 hrs by HPLC analysis. The series is classed as ADME, tissue-based. The conditions noted are these: ccrf-cem. In short, it runs like this:
as §1

Series [17] can be described thus: Chemical stability of compound in PBS at pH 7.3 by RP18-HPLC analysis. It counts as physicochemical. To be noted: buffer. In short, it runs like this: as §2
The nature of series [18]: Selectivity index, ratio of CC50 for cytotoxicity against human CEM/0 CD4+ T cells to EC50 for antiviral activity against HIV1 3B infected in human CEM/0 cells. The series is classed as toxicity, cell-based. The conditions noted are these: read-out: Ratio CC50/EC50. The essentials:
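Selectivity index from CC₅₀ (50% inhibition of CEM cell proliferation) and EC₅₀ (50% inhibition of HIV-1(III_B)-induced giant cell formation in CEM/0 cells, 4−5 days, microscopy), both mean ± SD of n = 2−3 independent experiments.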

On to `CCCCCCCCC(=O)Oc1ccc(COP(=O)(OCc2ccc(OC(=O)CCCCCCCC)cc2)OP(=O)(O)OP(=O)(O)OC[C@@H]2C=C[C@H](n3cc(C)c(=O)[nH]c3=O)O2)cc1`, for which the EC50 was found to be 2260 nM in [1], 310 nM in [5] and 620 nM in series [6]. Moreover, the CC50 in series [2] was determined as 52 µM. The half-life in [3] was 150 min; in series [4], 2.17 days.
Turning to `CCCCCCCCCC(=O)c1ccc(COP(=O)(OCc2ccc(OC(=O)CCCC)cc2)OP(=O)(O)OP(=O)(O)OC[C@@H]2C=C[C@H](n3cc(C)c(=O)[nH]c3=O)O2)cc1` (stereo not given in full), the Drug metabolism result in [7] is given as “Metabolite_Notdetected”; in [8], “Metabolite_Notdetected”; in [10], “Metabolite_Detected”; in [11] it was “Metabolite_Detected”. Also, the figures for the concentration for a half-maximal effect (EC50) in [1], in series [5] and in [6] were 2500 nM, 370 nM and 1200 nM, respectively. The CC50 in series [2] is 25 µM. The half-life in series [9] was 10 min; in series [3] it was 66 min; in [4], 1.79 days.
As for `CCCCCCCCCCCCCCCCCC(=O)c1ccc(COP(=O)(O)OP(=O)(O)OP(=O)(O)OC[C@@H]2C=C[C@H](n3cc(C)c(=O)[nH]c3=O)O2)cc1`, the remaining at 98 h in series [12] was 89%. Further, the Drug metabolism result in [13], in [8] and in series [16] was “Metabolite_Notdetected” throughout. In addition, the EC50 in series [1] came out at 260 nM; in [5], 330 nM; in [6], 600 nM. In [2], the cytotoxic concentration (CC50) is 13 µM. The Activity entry in series [14] is given as “Active”; in series [15], “Not Active”. The half-life in series [3] was > 1800 min. Further, in [17], the Stabilty result is “Stable”.
With `Cc1cn([C@H]2C=C[C@@H](COP(=O)(O)OP(=O)(O)OP(=O)(O)O)O2)c(=O)[nH]c1=O` [STAVUDINE TRIPHOSPHATE], the EC50 in series [1] was > 100000 nM; in series [5] it was 1050 nM; in series [6] it was 400 nM. For the same molecule, in series [2], the CC50 is > 100 µM. The result in series [14] was Active.
As for `CCCCCCCCCCCCCCCCCC(=O)c1ccc(COP(=O)(OCc2ccc(OC(=O)CCCCCC)cc2)OP(=O)(O)OP(=O)(O)OC[C@@H]2C=C[C@H](n3cc(C)c(=O)[nH]c3=O)O2)cc1` (stereo not given in full), the Drug metabolism result in series [7] is recorded as “Metabolite_Notdetected”; in series [8] it was “Metabolite_Notdetected”; in [10] it was “Metabolite_Detected”; in series [11], “Metabolite_Detected”. In addition, the EC50 in series [1] was 400 nM; in series [5] it was 440 nM; in [6], 1100 nM. Moreover, the CC50 in series [2] stood at 34 µM. The values for the half-life in series [9], in series [3] and in series [4] were 10 min, 414 min and 4.54 days, respectively.
As to `CCCCCCCCCCCCCCCCCC(=O)Oc1ccc(COP(=O)(OCc2ccc(C(=O)CCCCCCCCCCCCCCCCC)cc2)OP(=O)(O)OP(=O)(O)OC[C@@H]2C=C[C@H](n3cc(C)c(=O)[nH]c3=O)O2)cc1` (stereo not given in full), the Drug metabolism result in [7] is given as “Metabolite_Notdetected”; in [8], “Metabolite_Notdetected”; in series [10], “Metabolite_Detected”; in series [11] it was “Metabolite_Detected”. Also, the EC50 is 380 nM in [1], 420 nM in series [5] and 830 nM in [6]. In addition, the CC50 in [2] is 28 µM. Also, the half-life was 10 min in series [9], 126 min in series [3] and 0.458 days in series [4].
As for `Cc1cn([C@H]2C=C[C@@H](CO)O2)c(=O)[nH]c1=O` [STAVUDINE], the half-maximal effective concentration (EC50) is 150000 nM in series [1], 430 nM in series [5] and 220 nM in series [6].
For `CCCCCCCCCC(=O)c1ccc(COP(=O)(O)OP(=O)(O)OP(=O)(O)OC[C@H]2O[C@@H](n3cnc4c(N)ncnc43)C[C@@H]2O)cc1`, the 50% effective concentration (EC50) was > 10000 nM in [1], 10000 nM in [5] and > 10000 nM in series [6]. Besides, the half-maximal cytotoxic concentration (CC50) in [2] amounted to 74 µM. For the same molecule, the selectivity ratio in series [18] was 7. The Drug metabolism result in [8] is “Metabolite_Notdetected”. Moreover, the Stabilty entry in series [17] is on record as “Stable”.
As for `CCCCCCCCCCCCCCCCCC(=O)Oc1ccc(COP(=O)(OCc2ccc(C(=O)CCCCCCCCC)cc2)OP(=O)(O)OP(=O)(O)OC[C@@H]2C=C[C@H](n3cc(C)c(=O)[nH]c3=O)O2)cc1` (stereo not given in full), the Drug metabolism entry is on record as “Metabolite_Notdetected” in series [7], “Metabolite_Notdetected” in [8], “Metabolite_Detected” in series [10] and “Metabolite_Detected” in series [11]. In addition, the EC50 in [1] was 1100 nM; in series [5], 580 nM; in [6], 780 nM. In addition, the CC50 in series [2] is 35 µM. Besides, the half-life in series [9] is 10 min; in series [3], 468 min; in series [4], 3.92 days.
Consider `CCCCCCCCCC(=O)c1ccc(COP(=O)(O)OP(=O)(O)OP(=O)(O)OC[C@@H]2C=C[C@H](n3cc(C)c(=O)[nH]c3=O)O2)cc1`, for which the remaining at 98 h in series [12] amounted to 89%. Also, the Drug metabolism result in series [13], in series [8] and in series [16] was “Metabolite_Notdetected” throughout. For the same molecule, the Activity result is given as “Active” in series [14] and “Not Active” in [15]. Also, in series [3], the half-life is > 1800 min. The Stabilty entry in series [17] is given as “Stable”.
As to `CCCCCCCCCCCCCCCCCC(=O)Oc1ccc(COP(=O)(OCc2ccc(OC(=O)CCCC)cc2)OP(=O)(O)OP(=O)(O)OC[C@@H]2C=C[C@H](n3cc(C)c(=O)[nH]c3=O)O2)cc1` (stereo not given in full), the values for the concentration for a half-maximal effect (EC50) in [1], in series [5] and in series [6] were 540 nM, 120 nM and 100 nM, respectively. In addition, the CC50 in [2] turned out to be 33 µM. Also, the half-life in [4] was 2.08 days.
